One may read the Papp A→B as how fast a substance crosses the layer from the apical side. What is called Papp B→A is how fast a substance crosses the layer from the basolateral side. As a reminder, the thermodynamic solubility is solubility found after equilibrating the solid with the medium. By EC50 is commonly meant the concentration at which the effect is half-maximal. In general, IC50 refers to the midpoint of a concentration-inhibition curve.

Data set [1] is described as follows: Drug level in human hepatocytes treated with RAF709 at 10 uM measured after 3 hrs by LC-MS/MS analysis. The data set is classed as ADME, cell-based, Hepatocyte.
Data set [2] in a line: Drug level in rat hepatocytes treated with RAF709 at 10 uM measured after 3 hrs by LC-MS/MS analysis. The data set is classed as ADME, cell-based, Hepatocyte.
Data set [3] is described as follows: Drug level in dog hepatocytes treated with RAF709 at 10 uM measured after 3 hrs by LC-MS/MS analysis. It is filed as ADME, cell-based, Canis lupus familiaris, Hepatocyte.
Data set [4] in a line: Apparent permeability across apical to basolateral side in human Caco2 cells at pH 7.4 by LC/MS/MS analysis. It is filed as ADME, cell-based. To be noted: Caco-2, pH 7.4. (Caco-2 cells form a polarised layer with tight junctions and transporters.)
Data set [5] in a line: Intrinsic clearance in human liver microsomes. It is filed as ADME, Microsome. The settings on record: read-out: CLH. Background: Liver microsomes are a subcellular fraction often used to study metabolism.
Data set [6] is described as follows: Apparent permeability across basolateral to apical side in human Caco2 cells at pH 7.4 by LC/MS/MS analysis. It is filed as ADME, cell-based. To be noted: Caco-2, pH 7.4.
Data set [7] can be described thus: Solubility of compound in pH 6.8 Cl-free PBS buffer by shake-flask assay. The data set is classed as physicochemical. Put shortly: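 Shake-flask solubility measured in chloride-free PBS at pH 6.8.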
Data set [8] has as its system Calu-6. The data set can be described thus: Antiproliferative activity against human Calu6 cells harboring KRAS Q61K mutant assessed as reduction in cell viability after 72 hrs by CellTiter-Glo assay. It is filed as functional, cell-based. The settings on record: Calu-6, 72 h.
For data set [9], the target named is Cytochrome P450 3A4 (Homo sapiens, UniProt P08684). The data set can be described thus: Time dependent inhibition of CYP3A4 in human liver microsomes assessed as inactivation rate constant at 10 uM using midazolam as substrate incubated prior to substrate addition and measured after 6 mins in presence of NADPH. It is filed as ADME. The settings on record: 0.1 h. Put shortly: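 Human liver microsomes (0.5 mg/mL) preincubated with test compound at 10 µM and 1 mM NADPH in phosphate buffer at 37 °C for 0, 5, 15 and 30 min. Mixture then diluted 20-fold and incubated with midazolam (20 µM) at 37 °C for 6 min to measure residual CYP3A4 activity. kobs taken as the initial rate of decline of activity versus preincubation time.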

Data set [10] deals with T1, RAF proto-oncogene serine/threonine-protein kinase (Homo sapiens, UniProt P04049). Description: Inhibition of CRAF in human Calu6 cells assessed as reduction MEK phosphorylation measured after 1 hr by sandwich ELISA. The data set is classed as cell-based. (ELISA stands for enzyme-linked immunosorbent assay.)
Data set [11] addresses RAF proto-oncogene serine/threonine-protein kinase (Homo sapiens, UniProt P04049, Y340E/Y341E). The data set can be described thus: Inhibition of CRAF Y340E/Y341E mutant (unknown origin) using human MEK1 K97R mutant as substrate pretreated for 30 mins followed by substrate addition measured after 40 mins by alphascreen assay.
Data set [12] has as its target T1, RAF proto-oncogene serine/threonine-protein kinase. The data set can be described thus: Inhibition of CRAF in human Calu6 cells assessed as reduction MEK phosphorylation up to 24 uM measured after 1 hr by sandwich ELISA. The data set is classed as cell-based.
Data set [13] can be described thus: Stimulation of BRAF-CRAF dimerization in human HCT116 cells measured after 2 hrs by NanoBit luciferase complementation assay. It is filed as cell-based.
Data set [14] addresses T1, RAF proto-oncogene serine/threonine-protein kinase. The data set can be described thus: Activation of CRAF in human Calu6 cells assessed as induction of MEK phosphorylation at 3 uM measured after 1 hr by sandwich ELISA. The data set is classed as cell-based.
A short description of data set [15]: Drug metabolism in rat hepatocytes assessed as amide hydrolysis at 10 uM measured after 3 hrs by LC-MS/MS analysis. The data set is classed as ADME, cell-based, Hepatocyte.
A short description of data set [16]: Stability in human hepatocytes assessed as parent compound remaining at 10 uM measured after 3 hrs by LC-MS/MS analysis. The data set is classed as ADME, cell-based, Hepatocyte. The settings on record: read-out: Stability.
The nature of data set [17]: Stability in dog hepatocytes assessed as parent compound remaining at 10 uM measured after 3 hrs by LC-MS/MS analysis. It is filed as ADME, cell-based, Canis lupus familiaris, Hepatocyte. To be noted: read-out: Stability.
The nature of data set [18]: Stability in rat hepatocytes assessed as parent compound remaining at 10 uM measured after 3 hrs by LC-MS/MS analysis. It is filed as ADME, cell-based, Hepatocyte.
Data set [19] in a line: Drug metabolism in human hepatocytes assessed as amide hydrolysis at 10 uM measured after 3 hrs by LC-MS/MS analysis. The data set is classed as ADME, cell-based, Hepatocyte.

≈ marks a conversion by molar mass, not a printed value. Calls of active or inactive are those of the source. No cut-off for these calls is given here.

T1 sequence (P04049 whole entry): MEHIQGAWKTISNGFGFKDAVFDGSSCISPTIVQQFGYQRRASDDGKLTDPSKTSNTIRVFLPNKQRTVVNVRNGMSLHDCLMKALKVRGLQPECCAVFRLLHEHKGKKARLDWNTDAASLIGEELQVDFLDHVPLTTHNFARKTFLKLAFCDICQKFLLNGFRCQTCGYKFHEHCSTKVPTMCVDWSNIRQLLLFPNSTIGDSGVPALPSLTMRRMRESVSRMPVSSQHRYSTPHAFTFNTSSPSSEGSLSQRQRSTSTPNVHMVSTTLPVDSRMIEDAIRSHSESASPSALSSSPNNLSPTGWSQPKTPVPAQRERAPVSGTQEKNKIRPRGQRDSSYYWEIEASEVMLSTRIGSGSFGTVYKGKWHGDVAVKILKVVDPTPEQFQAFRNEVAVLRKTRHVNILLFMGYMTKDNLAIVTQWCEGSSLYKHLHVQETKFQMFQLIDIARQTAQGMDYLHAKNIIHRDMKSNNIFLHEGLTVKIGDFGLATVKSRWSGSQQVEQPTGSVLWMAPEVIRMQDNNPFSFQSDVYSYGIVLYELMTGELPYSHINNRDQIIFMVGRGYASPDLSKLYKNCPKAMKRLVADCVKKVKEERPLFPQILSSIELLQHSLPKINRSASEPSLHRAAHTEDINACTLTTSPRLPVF
RAF proto-oncogene serine/threonine-protein kinase (Homo sapiens, UniProt P04049, Y340E/Y341E), sequence (P04049 whole entry Y340E/Y341E): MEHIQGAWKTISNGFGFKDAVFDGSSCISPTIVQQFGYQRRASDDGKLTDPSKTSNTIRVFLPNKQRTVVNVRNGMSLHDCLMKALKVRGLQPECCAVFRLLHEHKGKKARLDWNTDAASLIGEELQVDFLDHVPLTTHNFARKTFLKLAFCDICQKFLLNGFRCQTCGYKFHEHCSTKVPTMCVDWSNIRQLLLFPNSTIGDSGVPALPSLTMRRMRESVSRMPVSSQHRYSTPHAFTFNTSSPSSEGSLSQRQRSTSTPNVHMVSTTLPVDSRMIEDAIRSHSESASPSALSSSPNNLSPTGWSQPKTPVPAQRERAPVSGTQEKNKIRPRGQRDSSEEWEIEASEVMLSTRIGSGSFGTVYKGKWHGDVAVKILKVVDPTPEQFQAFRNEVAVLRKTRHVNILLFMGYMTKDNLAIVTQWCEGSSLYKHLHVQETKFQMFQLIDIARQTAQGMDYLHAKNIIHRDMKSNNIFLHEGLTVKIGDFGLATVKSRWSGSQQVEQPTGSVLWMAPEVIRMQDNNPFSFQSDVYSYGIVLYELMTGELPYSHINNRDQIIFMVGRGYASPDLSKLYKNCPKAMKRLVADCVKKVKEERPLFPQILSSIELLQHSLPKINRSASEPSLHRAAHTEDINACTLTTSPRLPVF
Cytochrome P450 3A4, sequence (P08684 whole entry): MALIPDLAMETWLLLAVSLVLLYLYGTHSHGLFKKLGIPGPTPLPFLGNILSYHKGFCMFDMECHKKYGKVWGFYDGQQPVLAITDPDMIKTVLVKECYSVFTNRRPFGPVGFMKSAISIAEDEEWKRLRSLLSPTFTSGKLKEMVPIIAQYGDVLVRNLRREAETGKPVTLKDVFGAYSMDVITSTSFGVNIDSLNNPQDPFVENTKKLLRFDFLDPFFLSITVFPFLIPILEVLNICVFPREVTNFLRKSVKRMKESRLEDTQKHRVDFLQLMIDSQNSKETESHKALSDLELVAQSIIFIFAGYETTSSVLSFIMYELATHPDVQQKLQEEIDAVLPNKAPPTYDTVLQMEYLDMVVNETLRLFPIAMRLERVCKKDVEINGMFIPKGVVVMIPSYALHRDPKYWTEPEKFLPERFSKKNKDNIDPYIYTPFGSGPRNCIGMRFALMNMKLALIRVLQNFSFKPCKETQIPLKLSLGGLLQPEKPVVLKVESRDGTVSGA

In the case of `Cc1ncc(NC(=O)c2cccc(C(F)(F)F)c2)cc1-c1cnc(OC(CCO)CCO)c(N2CCOCC2)c1`, the Drug uptake entry in data set [1], in data set [2] and in data set [3] was “Active” throughout.
With `Cc1ncc(NC(=O)c2cccc(C(F)(F)F)c2)cc1-c1c[nH]c(=O)c(N2CCOCC2)c1`, in data set [4], the Papp A→B amounted to 0.3 ×10⁻⁶ cm/s. The microsomal CLint in data set [5] turned out to be 9.4 µL/min/mg. Also, the Papp B→A in [6] was 43 ×10⁻⁶ cm/s. The compound further returned a solubility (thermodynamic) in data set [7] of 55 µM (≈ 25.2 µg/mL). In [8], the EC50 turned out to be 3.91 µM. For the same compound, the Drug uptake result in data set [1], in [2] and in [3] was “Active” throughout.
Regarding `[2H]C1(Oc2ncc(-c3cc(NC(=O)c4cccc(C(F)(F)F)c4)cnc3C)cc2N2CCOCC2)CCOCC1`, the microsomal CLint in data set [5] stood at 88 µL/min/mg. Moreover, the solubility (thermodynamic) in data set [7] was 104 µM (≈ 56.5 µg/mL). The EC50 in [8] is 0.4 µM.
In the case of `Cc1ncc(NC(=O)c2ccnc(C(C)(F)F)c2)cc1-c1cc(NCCO)nc(N2CCOCC2)c1`, the Papp A→B in data set [4] is 3 ×10⁻⁶ cm/s. Also, the microsomal CLint in data set [5] was 10.4 µL/min/mg. In [6], the Papp B→A came out at 34 ×10⁻⁶ cm/s. This compound yielded a thermodynamic solubility in data set [7] of 730 µM (≈ 364 µg/mL). For the same compound, the EC50 in data set [8] came to 6.22 µM; in [10] it was 0.027 µM. Besides, the K in [9] was 0.035 min⁻¹. In addition, the IC50 in data set [11] was determined as 0.0007 µM.
On to `CC(C)(C)c1nc(-c2cccc(NS(=O)(=O)c3c(F)cccc3F)c2F)c(-c2ccnc(N)n2)s1` [DABRAFENIB], for which, in data set [12], the inhibition entry is “inactive”. For the same compound, the EC50 entry in data set [13] is reported as “Not Active”. In addition, the outcome in [14] was Active.
With `Cc1ccc(NC(=O)c2cccc(C(F)(F)F)c2)cc1-c1cc(N2CCOCC2)nc(NCCO)n1`, in data set [4], the Papp A→B turned out to be 8 ×10⁻⁶ cm/s. Moreover, the microsomal CLint in data set [5] was determined as 48 µL/min/mg. Further, the Papp B→A in [6] was 30 ×10⁻⁶ cm/s. In addition, in [7], the thermodynamic solubility is 2.1 µM (≈ 1.05 µg/mL). Also, the EC50 came to 0.16 µM in data set [8] and 0.061 µM in [10]. Besides, in [11], the IC50 came out at 0.0002 µM.
As to `Cc1ccc(NC(=O)c2cccc(C(F)(F)F)c2)cc1-c1cc(N2CCOCC2)ncn1`, the microsomal CLint in data set [5] was found to be 43.3 µL/min/mg. For the same compound, in data set [6], the Papp B→A stood at 41 ×10⁻⁶ cm/s. In data set [7], this compound registered a thermodynamic solubility of 13 µM (≈ 5.75 µg/mL). For the same compound, the EC50 in data set [8] was determined as 5.28 µM.
On to `CO[C@H]1COCC[C@@H]1Oc1ncc(-c2cc(NC(=O)c3cccc(C(F)(F)F)c3)cnc2C)cc1N1CCOCC1`, for which the microsomal CLint in [5] was 302 µL/min/mg. The same compound showed a solubility (thermodynamic) in data set [7] of 43 µM (≈ 24.6 µg/mL). Also, the concentration giving a half-maximal response (EC50) in data set [8] came to 1.76 µM; in data set [10] it was 0.021 µM. The IC50 in data set [11] came to 0.0017 µM.
For `Cc1ncc(NC(=O)c2cccc(C(F)(F)F)c2)cc1-c1cnc(OC2CCOCC2)c(N(CCO)CCO)c1`, the Drug uptake result in data set [1], in data set [2] and in data set [3] was “Active” in each case.
`Cc1ncc(NC(N)=O)cc1-c1cnc(OC2CCOCC2)c(N2CCOCC2)c1`: the Drug uptake entry in data set [1], in [2] and in data set [3] was “Active” throughout.
On to `Cc1ncc(NC(=O)c2cccc(C(F)(F)F)c2)cc1-c1cnc(O[C@H]2CCOC[C@H]2F)c(N2CCOCC2)c1`, for which the Papp A→B in [4] stood at 16 ×10⁻⁶ cm/s. The microsomal CLint in data set [5] is 65.5 µL/min/mg. In addition, the Papp B→A in data set [6] amounted to 20 ×10⁻⁶ cm/s. In data set [7], this compound gave a solubility (thermodynamic) of 25 µM (≈ 14 µg/mL). Besides, the EC50 in data set [8] is 0.34 µM.
As for `Cc1ncc(N)cc1-c1cnc(OC2CCOCC2)c(N2CCOCC2)c1`, the Drug uptake result in data set [1], in data set [2] and in data set [3] was “Active” throughout.
As to `Cc1ncc(NC(=O)c2cccc(C(F)(F)F)c2)cc1-c1cc(N2CCOCC2)c(OC2CCOCC2)nn1`, in [4], the Papp A→B is 4.4 ×10⁻⁶ cm/s. For the same compound, the microsomal CLint in data set [5] is 7.7 µL/min/mg. The Papp B→A in data set [6] is 51 ×10⁻⁶ cm/s. Further, in data set [7], the thermodynamic solubility is 59.6 µM (≈ 32.4 µg/mL). Further, the EC50 in data set [8] came to 0.88 µM; in data set [10], 0.008 µM.
Turning to `Cc1ncc(NC(=O)c2cccc(C(F)(F)F)c2)cc1-c1cnc(OC2CCOCC2)c(N2CCOCC2)c1`, the Drug metabolism in data set [15] is 20%; in data set [19], under 1%. In addition, the microsomal CLint in data set [5] turned out to be 94 µL/min/mg. Further, the results for the remaining at 3 h, 10 µM in data set [16] and in [17] were 44% and 74%, respectively. The Stability in data set [18] turned out to be 36%.
Turning to `Cc1ccc(NC(=O)c2ccnc(C(F)(F)F)c2)cc1-c1cc(NCCO)nc(N2CCOCC2)c1`, the Papp A→B in [4] was determined as 5 ×10⁻⁶ cm/s. Moreover, in data set [5], the microsomal CLint came to 20.5 µL/min/mg. For the same compound, the Papp B→A in data set [6] turned out to be 53 ×10⁻⁶ cm/s. This compound also showed a thermodynamic solubility in [7] of 36.3 µM (≈ 18.2 µg/mL). For the same compound, the EC50 in data set [8] is 0.51 µM; in [10], 0.008 µM. Moreover, the K in [9] amounted to 0.035 min⁻¹. For the same compound, the IC50 in data set [11] worked out at 0.0006 µM.
As for `Cc1ccc(NC(=O)c2ccnc(C(C)(C)C#N)c2)cc1-c1cc(N2CCOCC2)c(=O)n(C)n1`, the Papp A→B in data set [4] worked out at 6.3 ×10⁻⁶ cm/s. Moreover, the microsomal CLint in data set [5] came to 15.5 µL/min/mg. In addition, the Papp B→A in [6] came to 49 ×10⁻⁶ cm/s. For the same compound, in data set [7], the thermodynamic solubility stood at 33.9 µM (≈ 16 µg/mL). Further, the EC50 was found to be 1.35 µM in [8] and 0.052 µM in [10].
